Hits are enriched below; roughly 5.8% of the tested compounds scored in any of these assays.
KDM4C inh: KDM4C (human) demethylase inhibition; Q9H3R0; GST-KDM4C 2-372, H3K9me3 peptide, LANCE TR-FRET; inhibition, % at 12.5 µM; actives 0.15% (n = 96,000);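 active = mean replicate inhibition above about 25%, with at least 55% of replicates also reaching it, limit read from the data, passing the limit was not always enough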
Target sequence (Q9H3R0 2-372 limits assumed): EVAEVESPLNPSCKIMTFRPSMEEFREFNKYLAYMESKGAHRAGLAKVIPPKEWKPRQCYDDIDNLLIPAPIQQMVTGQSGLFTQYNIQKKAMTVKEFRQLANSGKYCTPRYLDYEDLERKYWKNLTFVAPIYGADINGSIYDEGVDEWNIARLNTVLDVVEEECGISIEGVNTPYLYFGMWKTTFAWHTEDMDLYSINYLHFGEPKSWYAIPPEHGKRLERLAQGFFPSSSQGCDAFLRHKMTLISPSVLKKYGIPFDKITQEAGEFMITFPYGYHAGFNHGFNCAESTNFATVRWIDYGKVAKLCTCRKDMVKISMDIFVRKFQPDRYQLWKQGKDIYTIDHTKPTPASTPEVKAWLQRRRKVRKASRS
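material = GST-tagged GASC-1 (JMJD2C) catalytic fragment, aa 2-372 | amount = enzyme final amount 10 nM | medium = HEPES buffer, pH 7.5, plus ascorbate | also added = H3K9me3 peptide substrate, Fe(II), 2-oxoglutarate | dosing = single dose | times = 30 min demethylation and 1 h detection at room temperature | detection = LANCE TR-FRET | read-out basis = Fall in 671/618 emission ratio as inhibition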
Tcruzi prolif: T. cruzi proliferation inhibition; T. cruzi beta-gal in NIH3T3, GalScreen luminescence, 90 h; inhibition, % at 8.34 µM; actives 5.9% (n = 77,000);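 active = mean inhibition above about 93%, with at least 55% of replicates each passing it, limit read from the data, passing the limit was not always enough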
Pf Dd2 growth: P. falciparum Dd2 growth inhibition. SYBR Green, 72 h; active compounds read low. activity change, % at 10 µM. actives 2.3% (n = 94,000). AID 1159554; in the data active = activity change below about -80%
IDH1 R132H inh: IDH1 R132H (human) inhibition. O75874. IDH1 R132H reductase, diaphorase/resazurin fluorescence, 60 min. inhibition, % at 10 µM. actives 0.18% (n = 70,000); in the data active = inhibition above about 34%
A number is an active result; 0 = inactive; ? = inconclusive; - = no result shown.

SMILES | KDM4C inh | Tcruzi prolif | Pf Dd2 growth | IDH1 R132H inh
COc1ccc2c3c([nH]c2c1)[C@@H](CO)N(Cc1cccc(F)c1)CC31CCN(Cc2ccccn2)CC1 | 0 | - | -92 | -
C[C@H](CO)N1C[C@H](C)[C@H](CN(C)S(=O)(=O)c2ccc(C(F)(F)F)cc2)OCc2ccccc2-c2ccccc2C1=O | 0 | 0 | -85 | 0
C[C@@H]1CN([C@H](C)CO)S(=O)(=O)c2ccc(-c3cccc(C#N)c3)cc2O[C@@H]1CN(C)C(=O)Nc1cc(F)ccc1F | 0 | - | 0 | -
C[C@H](CO)N1C[C@H](C)[C@@H](CN(C)Cc2ccc(C(=O)Nc3ccccc3N)cc2)Oc2ccc(NC(=O)Nc3ccc(F)cc3)cc2C1=O | 0 | 0 | ? | -
Cc1noc(C)c1S(=O)(=O)N(C)C[C@H]1OCCCC[C@H](C)Oc2ccc(NC(=O)Nc3ccc(C(F)(F)F)cc3)cc2C(=O)N([C@H](C)CO)C[C@H]1C | 0 | 0 | 0 | -
C[C@H](CO)N1C[C@H](C)[C@@H](CN(C)Cc2ccc(Oc3ccccc3)cc2)Oc2ccc(NS(=O)(=O)c3cn(C)cn3)cc2CC1=O | 0 | 0 | -90.2 | 0
CCc1csc(N2[C@H](C#N)[C@H](c3ccc(-c4cccc(F)c4)cc3)[C@H]2CO)n1 | 0 | 0 | 0 | -
COc1ccc2c3c(n(C)c2c1)[C@H](CO)N(Cc1ccncc1)CC31CCN(C(=O)Cc2ccncc2)CC1 | 0 | - | -87 | -
O=C(O)[C@H]1[C@H](CO)[C@H]2Cn3c(ccc(/C=C/c4ccccc4)c3=O)[C@H]2N1C(=O)c1cnccn1 | 0 | 0 | - | -
CO[C@@H]1CN(C)C(=O)c2cc(NC(=O)c3cccc(F)c3)ccc2OC[C@H](C)N(C(C)=O)C[C@H]1C | 64.5 | 0 | - | 97.6
C[C@@H]1CCCCO[C@H](CN(C)S(=O)(=O)c2ccccc2)[C@H](C)CN([C@@H](C)CO)C(=O)c2cc(NC(=O)CCCN(C)C)ccc2O1 | 0 | 0 | 0 | 89
Cc1noc(C)c1S(=O)(=O)N(C)C[C@@H]1OCCCC[C@@H](C)Oc2ccc(NC(=O)Nc3ccc(C(F)(F)F)cc3)cc2C(=O)N([C@H](C)CO)C[C@H]1C | 0 | 0 | -92.4 | -
CC(=O)c1cccc(NC(=O)CSc2ncnc3sc(C)c(C)c23)c1 | - | - | - | 0
C[C@@H]1CN([C@H](C)CO)S(=O)(=O)c2ccc(C#CC3CCCC3)cc2O[C@H]1CN(C)S(C)(=O)=O | 0 | 0 | 0 | 0
C[C@@H]1CN([C@H](C)CO)S(=O)(=O)c2ccc(C#C[C@@H](C)O)cc2O[C@@H]1CN(C)C(=O)CC1CC1 | - | 0 | - | -
C[C@@H]1CN([C@H](C)CO)C(=O)c2cc(NC(=O)CCN3CCOCC3)ccc2O[C@H]1CN(C)C(=O)Nc1ccc(F)cc1 | 0 | 0 | 0 | 0
OC[C@@H]1[C@@H](c2ccccc2)C2(CN(Cc3ccc4c(c3)OCO4)C2)N1Cc1ccccc1 | 0 | - | -93 | -
C[C@@H]1CN([C@@H](C)CO)C(=O)c2ccccc2-c2ccccc2CO[C@H]1CN(C)Cc1ccccc1C(F)(F)F | 0 | - | -90 | -
C[C@H](CO)N1C[C@H](C)[C@@H](CN(C)Cc2ccc(-c3ccccc3)cc2)Oc2ccc(NC(=O)Nc3ccc4c(c3)OCO4)cc2CC1=O | 0 | 0 | -82.1 | 0
O=S(=O)(Nc1nccs1)c1ccc(NS(=O)(=O)c2cc(Cl)ccc2Cl)cc1 | - | - | - | 39
CCC(=O)N(C)C[C@@H]1Oc2cc(C#CCC3CCCC3)ccc2S(=O)(=O)N([C@H](C)CO)C[C@H]1C | 0 | 0 | 0 | 0
CN(C)c1ccc2c(c1)[C@@H]1C[C@H](CC(=O)NCc3ccccc3)O[C@@H](CO)[C@@H]1O2 | 47 | 0 | 0 | 0
COc1ccc2c3c(n(C)c2c1)[C@H](CO)N(CC1CC1)CC31CCN(C(=O)c2ccc3c(c2)OCO3)CC1 | 0 | - | 0 | -
C[C@@H]1CN([C@@H](C)CO)C(=O)c2cccc(NC(=O)Nc3ccc(F)cc3)c2O[C@@H]1CN(C)Cc1ccc(C(=O)Nc2ccccc2N)cc1 | 0 | - | -92 | 0
C[C@H]1CN([C@@H](C)CO)C(=O)c2cc(-c3ccc(C#N)cc3)cnc2O[C@@H]1CN(C)C(=O)Nc1ccccc1 | 0 | 0 | 0 | 0
SMILES | KDM4C inh | Tcruzi prolif | Pf Dd2 growth | IDH1 R132H inh
CS(=O)(=O)N1[C@@H](C#N)[C@H](c2ccc(C#CC3CC3)cc2)[C@@H]1CO | 0 | 0 | 0 | -
CN(C)c1ccc2c(c1)[C@@H]1C[C@@H](CC(=O)NCc3ccccn3)O[C@@H](CO)[C@@H]1O2 | 28 | 0 | 0 | 0
C[C@H]1CN([C@@H](C)CO)S(=O)(=O)c2ccc(C#Cc3ccccc3F)cc2O[C@H]1CN(C)C(=O)Cc1cccnc1 | 0 | 0 | -83 | 0
N#C[C@H]1[C@H](c2ccc(C#Cc3ccc(F)cc3)cc2)[C@@H](CO)N1C(=O)C1CCC1 | 0 | 0 | 0 | -
COc1ccc(S(=O)(=O)N(C)C[C@@H]2OCCCC[C@@H](C)Oc3ccc(NC(=O)CCC(F)(F)F)cc3C(=O)N([C@@H](C)CO)C[C@@H]2C)cc1 | 0 | 0 | -81 | -
COc1ccc(CN(C)C[C@@H]2Oc3ccc(NS(=O)(=O)c4c(C)noc4C)cc3CC(=O)N([C@H](C)CO)C[C@H]2C)cc1 | 0 | 0 | 0 | 0
Cc1cccc(NC(=O)CSc2nnc(-c3cccs3)n2-c2ccccc2)c1 | - | - | - | 0
C[C@H]1CN([C@@H](C)CO)C(=O)c2cccc(NC(=O)c3nc4ccccc4s3)c2O[C@@H]1CN(C)S(=O)(=O)c1ccccc1 | 0 | 0 | -81.3 | -
CC(=O)N1CC2(C1)[C@@H](c1ccccc1)[C@@H](CO)N2Cc1ccccc1F | - | - | 0 | -
COc1cccc(CN(C)C[C@H]2OCc3ccccc3-c3c(n(C)c4ccccc34)C(=O)N([C@H](C)CO)C[C@H]2C)c1 | 0 | - | -88.0 | -
C[C@@H]1CN([C@@H](C)CO)C(=O)c2cc(NC(=O)Nc3cccc4ccccc34)ccc2O[C@H]1CN(C)Cc1ccc(-c2ccccc2)cc1 | 0 | 0 | 0 | -
C[C@H](CO)N1C[C@H](C)[C@@H](CN(C)Cc2cncnc2)Oc2ncc(/C=C/c3ccccc3)cc2C1=O | 52 | 0 | 0 | 79
C[C@H](CO)N1C[C@H](C)[C@H](CN(C)Cc2ccc(C(F)(F)F)cc2)OCc2ccccc2-c2ccccc2C1=O | 0 | - | -84 | -
C[C@@H]1CN([C@H](C)CO)C(=O)c2cc(NC(=O)CCC(F)(F)F)ccc2O[C@@H](C)CCCCO[C@@H]1CN(C)C(=O)CCC(F)(F)F | 0 | - | 0 | 0
O=C(NCC[C@H]1CC[C@H](NC(=O)c2ccncc2)[C@H](CO)O1)Nc1ccc(Cl)cc1 | 0 | 0 | 0 | 0
